Source: PubChem
Furin inh = human furin inhibitors, primary screen, biochemical, fluorescence intensity; P09958; purified furin, fluorogenic substrate cleavage; inhibition, % at 20 µM or 30 µM; hit rate 0.061% among 220,000; in the data active = inhibition above about 25%
NPY2 pot ag = NPY-Y2 potentiators or agonists, primary screen, cell-based; hit rate 0.45% among 220,000; cells expressing NPY-Y2, potentiator/agonist read-out; AID 1359, 2008; Neuropeptide Y receptor type 2 (Homo sapiens), P49146; activation, % at 3.6 µM; in the data active = activation above about 27%;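 also: cells stimulated with NPY near EC25 plus isoproterenol at EC100; 0% = vehicle plus submaximal agonist and 100% = vehicle plus saturating agonist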
Target sequence (P49146 whole entry, looked up): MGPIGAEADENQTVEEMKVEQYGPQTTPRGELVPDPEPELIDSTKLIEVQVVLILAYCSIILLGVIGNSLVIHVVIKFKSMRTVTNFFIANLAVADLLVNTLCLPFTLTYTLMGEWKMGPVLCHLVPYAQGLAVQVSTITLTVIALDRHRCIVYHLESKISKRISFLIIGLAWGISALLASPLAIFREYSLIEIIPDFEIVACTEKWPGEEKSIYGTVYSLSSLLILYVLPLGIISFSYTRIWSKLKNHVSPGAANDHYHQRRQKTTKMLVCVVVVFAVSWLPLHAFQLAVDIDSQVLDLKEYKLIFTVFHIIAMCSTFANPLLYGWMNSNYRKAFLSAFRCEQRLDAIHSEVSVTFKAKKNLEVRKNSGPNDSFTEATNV
NPY Y2 blocker = NPY-Y2 receptor antagonists, primary screen, cell-based; Neuropeptide Y receptor type 2 (Homo sapiens), P49146; NPY-Y2 expressing cells, antagonist mode; inhibition, % at 2.7 µM; hit rate 0.99% among 140,000; AID 793, 2007; in the data active = inhibition above about 17%;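 also: 0% = vehicle with agonist challenge and 100% = reference antagonist with challenge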
NPY-Y1 antag = NPY-Y1 receptor antagonists, primary screen, cell-based; HEK293-CNG Y1 cells, membrane potential fluorescence; NPY at EC95, then isoproterenol; hit rate 1% among 200,000; inhibition, % at 3.6 µM; Neuropeptide Y receptor type 1 (Homo sapiens), P25929;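 active = inhibition above the campaign mean inhibition of all tested compounds plus 3 SD, cut at about 20% in these data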;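 also: 0% = DMSO wells given NPY plus isoproterenol and 100% = isoproterenol alone without NPY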
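Test system – HEK293 Y1/CNG channel cell line · Also added – NPY agonist 25 nM, then isoproterenol 1 µM plus Ro 20-1724 25 µM · Compound dosing – one concentration, 3.6 µM, in 0.4% DMSO · Schedule – compound incubation 1 h at room temperature, readout 45 min post-stimulation · Technique – fluorescence, membrane potential probe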
Cl transport mod = KCC2 cotransporter modulators, thallium flux, primary screen, cell-based, HEK293 KCC2, FluoZin-2 fluorescence, MLSMR; B-score of Tl+ flux slope (higher = more flux/activation; lower = inhibition) at 10 µM; KCC2 cells, thallium flux FluoZin-2 fluorescence; Solute carrier family 12 member 5 (Homo sapiens), Q9H2X9; hit rate 2.2% among 190,000; AID 1456, 2008;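 active = thallium flux slope and its plate-corrected score both differing from the plate sample mean at a set confidence after two filtering rounds, in either direction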;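 also: slope of fluorescence scaled to starting intensity during 10 to 20 s after thallium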
NPY-Y1 PAM-ag = NPY-Y1 receptor potentiators or agonists, primary screen, cell-based. NPY-Y1 expressing cells, potentiator/agonist activation. activation, % at 3.6 µM. hit rate 0.37% among 220,000. AID 1304, 2008; in the data active = activation above about 33%, passing the limit was not always enough;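 also: cells stimulated with NPY at EC10 then isoproterenol at EC100; 0% = low agonist plus stimulus and 100% = saturating agonist plus stimulus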
An asterisk follows results filed as active; . = not tested or not shown. Compounds with a hit are over-represented: about 3.7% of the library has one in this group of screens.

SMILES	Furin inh	NPY2 pot ag	NPY Y2 blocker	NPY-Y1 antag	Cl transport mod	NPY-Y1 PAM-ag
Cc1cnc(NC(=O)c2c(O)c3cccc4c3n(c2=O)CCC4)s1	-14.3	11.9	2.4	5.8	-0.594	-3.9
CCNS(=O)(=O)c1ccc2c(c1)NCC2	-8.8	0.3	-0.5	2.4	-3.23	1.9
O=C(Cc1ccc(Br)cc1)Nc1ncc([N+](=O)[O-])s1	-13.4	62.5*	.	.	-0.87	49.7*
CCSc1nnc(NC(=O)Cc2cc(OC)c(OC)c(OC)c2)s1	-14.1	-3.7	.	3.2	-0.518	-20.4
O=C(Oc1ccc(-c2nnco2)cc1)N(c1ccccc1)c1ccccc1	-20.6	-1.1	0.2	-9.1	.	19.4
O=C(Nc1nnc(-c2ccccc2)o1)c1ccc(Cl)cc1	-17.2	-7.2	8.3	19.3	64.3*	1.0
Cc1ccccc1Cn1ccc(=NCc2ccccc2)cc1	-9.9	-2.1	3.6	2.2	-0.282	-13.2
CCOC(=O)C1(CCCc2ccccc2)CCN(C(=O)Cn2nc(C)nc2C)CC1	-16.1	7.2	.	.	-1.89	0.7
COC(=O)COc1ccc(S(=O)(=O)NCC2CCCO2)cc1Cl (configuration not stated)	31.4*	8.8	0.5	-5.5	-0.759	-9.3
Cc1ccc(-c2cc(C(=O)NCc3cccnc3)no2)cc1	25.1*	3.1	0.3	0.1	-0.971	-8.9
O=C(O)/C=C/c1cccc2c1OCCO2	-19.0	-1.9	.	.	0.546	-16.0
CC1(C)Cc2cccc(OCC(O)CN3CCN(c4ccccn4)CC3)c2O1 (configuration not stated)	-23.4	91.0*	1.1	-14.7	0.026	103.9*
CC(C)c1ccccc1NC(=O)c1cccc(NC(=O)c2ccccc2)c1	-23.9	7.5	0.2	1.2	0.443	12.8
C=CCc1cc(/C=C2/NC(=O)N(CC(=O)OC)C2=O)cc(OC)c1O	3.8	2.5	.	-3.8	-0.133	1.9
CCC(=O)N1CCN(c2ccc(Cl)cc2NC(=O)c2ccc(Br)o2)CC1	-24.5	-0.7	17.4*	8.6	-1.47	-31.0
CCc1ccc(C2C(C#N)=C(N)SC(N)=C2C#N)cc1	0.4	6.0	0.1	-2.3	7.91*	-4.2
COC(=O)CSc1nc(N)c(C#N)c(-c2ccc(O)cc2)c1C#N	-11.8	-24.8	.	.	-0.507	4.3
Cc1cc(=S)[nH]c2c(C)cccc12	-25.9	-9.7	7.5	-0.3	30.8*	-11.2
Cc1cccc(NC(=S)NNC(=O)c2csc(C(C)C)c2)c1	-19.0	-17.0	6.1	14.8	15.9*	-24.4
O=C(N/N=C/c1ccccn1)c1ccc(Br)cc1	-12.8	4.3	2.9	-1.9	4.17*	-25.5
CC(C)NC(=S)N/N=C/c1cc(Br)ccc1O	-8.5	30.1	-3.7	-6.0	5.9*	32.8
O=C(COc1ccc(Br)cc1)Nc1ccc([N+](=O)[O-])cn1	-22.6	-1.3	12.4	20.9*	-0.0713	-17.0
COc1ccc(C)cc1NC(=O)C(=O)NNC(=O)COc1ccc(Cl)cc1	-26.7	-17.6	.	8.9	77.9*	-19.6
O=c1c(C(c2ccccc2)c2c(O)sc3ccccc3c2=O)c(O)sc2ccccc12	-14.3	-2.0	2.3	1.6	20.7*	20.2
CCN(CC)C(=O)c1cc2c(=O)oc3ccccc3c2s1	-3.8	57.9*	2.5	0.1	-0.511	68.7*
SMILES	Furin inh	NPY2 pot ag	NPY Y2 blocker	NPY-Y1 antag	Cl transport mod	NPY-Y1 PAM-ag
S=c1[nH]nc(-c2ccncc2)n1/N=C/c1ccccc1	-13.0	8.2	3.6	-0.7	1.17	-8.2
CC(=O)c1sc(-c2ccccc2)cc1NS(=O)(=O)c1ccc(C)cc1	-12.6	8.3	.	.	30.4*	-6.5
CCOC(=O)c1cnc2ccc(C(=O)OC)cc2c1Nc1ccc2c(c1)OCCO2	-27.7	-7.1	2.1	2.2	-0.473	-8.7
CCc1cc(C(=O)NNC(=S)Nc2cccc(C)c2)cs1	-20.7	-11.0	7.6	7.6	9.33*	-8.7
COc1ccc(C(=O)N/N=C/c2cccc3cccnc23)cc1	-4.3	-7.3	3.9	3.0	-0.942	-1.6
CCOC(=O)N1CCN(C(=O)CSCc2ccccc2Cl)CC1	-4.7	8.1	0.6	-3.3	0.503	10.8
CCOC(=O)CSc1n[nH]c(NC(C)=O)n1	-19.6	11.7	.	1.3	.	3.7
CC1CCN(C2=C(NS(=O)(=O)c3ccccc3)C(=O)c3ccccc3C2=O)CC1	-10.6	77.5*	.	.	0.667	95.4*
OC(CNCCNc1ncccc1C(F)(F)F)COc1ccc(F)cc1 (configuration not stated)	-21.1	61.4*	.	.	-0.416	86.0*
O=C(O)C1CC=CCC1C(=O)Nc1ccc(N2CCN(Cc3ccccc3)CC2)cc1 (configuration not stated)	-8.5	12.5	4.2	-1.4	0.279	16.1
CCCCn1c(N)c(C(=S)NC(=O)CC(C)C)c(=O)n(C)c1=O	-3.8	7.8	5.7	6.1	23.5*	-12.8
Cc1ccc(NC(=O)C2OCCc3ccccc32)cc1Cl (configuration not stated)	-23.8	-10.8	.	1.2	-0.204	-20.6
Cc1cnc(C(=O)Nc2ccccc2-c2ccc(C)o2)cn1	-15.1	55.8*	2.9	4.0	.	100.5*
CCN(CC(=O)NCc1ccc(Cl)cc1)S(=O)(=O)c1ccc(NC(C)=O)cc1	-16.4	8.9	.	5.1	0.0497	-10.2
O=C(C1CCN(CC2CC=CCC2)CC1)N(CCc1ccccc1)Cc1ccccc1 (configuration not stated)	-20.4	-14.8	18.1*	23.5*	.	-42.3
Cc1ccsc1CN(C)Cc1nc(C2CC2)no1	-15.1	-18.8	.	1.3	0.238	7.3
O=C(CNC(=S)NC(=O)c1cccs1)c1ccccc1	-19.5	-1.2	-0.3	11.6	10.7*	-11.2
COc1ccc(Cc2nnc(NC(=O)CSc3ccc(C)cc3)s2)cc1OC	-22.7	-20.0	9.1	21.5*	0.193	-10.3
CSc1ccccc1NC(=O)CSCc1ccc(C)cc1	-10.0	-21.9	4.1	-1.2	-3.86*	-17.0
c1ccc(N2CCN(c3ncnc4c3oc3ccccc34)CC2)cc1	-18.0	-23.5	21.7*	23.0*	.	-14.4
COc1ccccc1C(=O)Nc1ccc2c(c1)nc(CN1CCCCC1)n2C	-14.6	-20.4	.	-2.9	-0.271	-10.4
